From PubChem
bovine MsrA act – bovine MsrA enzyme activators, primary screen, biochemical, absorbance, HTS. activation, % at 10.6 µM. Methionine sulfoxide reductase A (Bos taurus). AID 602163, 2012. purified bovine MsrA, absorbance read-out. 0.3% of 360,000 active; in the data active = activation above about 7.5%;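 also: 0% = vehicle and 100% = reference activator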
MsrA inh – bovine MsrA enzyme inhibitors, primary screen, biochemical, absorbance, HTS | inhibition, % at 15.5 µM | 0.75% of 360,000 active | Methionine sulfoxide reductase A (Bos taurus) | purified bovine MsrA, absorbance read-out | AID 651718, 2012; in the data active = inhibition above about 4.5%;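 also: 0% = vehicle wells with enzyme and 100% = reference inhibitor wells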
A1 inh – caspase 3/7 activation in MEF A1-2A-BIM cells, primary screen, A1 inhibitor project, cell-based, luminescence, HTS. Caspase-Glo 3/7 luminescence, 3 h; percent of clofoctol response, vehicle zero. 0.066% of 330,000 active. caspase activation, % (test concentration not listed). AID 2462, 2010;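 active = over half of replicate activation scores above 10%, or exactly half above 10 with the replicate mean above 10; inconclusive = replicate mean below 10 yet half the replicates above 10; inactive = over half of replicates below 10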
proCasp3 act – activators of human procaspase-3 D3A mutant, primary screen, biochemical, absorbance, PC-3 D3A mutant, single concentration | Caspase-3 (Homo sapiens), P42574 | recombinant procaspase-3 D3A, Ac-DEVD-pNA absorbance 405 nm | activation, % at 8.5 µM | 0.11% of 330,000 active | AID 463141, 2010;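 active = activation above the mean of all tested compounds plus 3 SD, cut at about 21% in these data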;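 also: 0% = DMSO alone and 100% = DMSO wells spiked with extra 5 µM PC-3 D3A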
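Evaluation: percent activation relative to control range; Material: Procaspase-3 D3A mutant, all three cleavage aspartates alanine; Compound: single dose, 8.5 µM nominal compound, 0.8% DMSO; Replication: one well per compound; Signal: absorbance at 405 nm, 0 and 120 min; Schedule: 1 h preincubation plus 2 h reaction at 25 °C.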
proCasp7 act – procaspase-7 activators, primary screen, counter-screen for procaspase-3 activator project, biochemical, absorbance, HTS, human; recombinant procaspase-7, Ac-DEVD-pNA absorbance 405 nm; D23A/D198A/D206A triple mutant, cannot self-cleave; scale: DMSO 0, 5 µM enzyme 100; activation, % at 8.5 µM; Caspase-7 (Homo sapiens), P55210; 0.093% of 330,000 active;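 active = percent activation above the screen-wide mean plus 3 SD, cut at about 25% in these data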
Target sequence (P55210 whole entry D23A/D198A/D206A): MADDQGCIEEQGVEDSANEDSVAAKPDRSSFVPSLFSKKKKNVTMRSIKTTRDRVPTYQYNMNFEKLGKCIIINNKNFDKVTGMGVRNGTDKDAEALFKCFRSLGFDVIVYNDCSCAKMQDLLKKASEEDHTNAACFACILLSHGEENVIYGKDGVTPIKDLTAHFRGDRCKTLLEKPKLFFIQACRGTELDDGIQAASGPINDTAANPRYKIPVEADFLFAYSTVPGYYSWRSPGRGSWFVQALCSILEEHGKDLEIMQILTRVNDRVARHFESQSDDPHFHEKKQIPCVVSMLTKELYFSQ
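signal = Epi-absorbance of released pNA at 405 nm, two timepoints | assay system = Uncleavable procaspase-7 mutant enzyme | reagent = Ac-DEVD-pNA substrate, 400 µM as added | times = 1 h enzyme–compound preincubation and 2 h substrate reaction, both 25 °C | benchmarks = low DMSO alone, high DMSO plus 5 µM PC-7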
MsrA activ conf – bovine MsrA activators, retest, confirmation, biochemical, absorbance, HTS; activation, % at 10.6 µM; purified bovine MsrA, absorbance read-out; shares compounds with bovine MsrA act; 12% of 1,000 active; AID 602270, 2012; in the data active = activation above about 4%;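 also: enzyme coupled to thioredoxin and thioredoxin reductase with NADPH; 0% = vehicle wells and 100% = reference activator wells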
The depositor's hits bear a star; ? = inconclusive; / = no result shown. A selection: hits, their analogues and other compounds. The true share with any hit is near 1.2%.

SMILES	bovine MsrA act	MsrA inh	A1 inh	proCasp3 act	proCasp7 act	MsrA activ conf
CCc1ccc(NC(=O)C2CCN(S(=O)(=O)c3ccc4c(c3)NC(=O)CO4)CC2)cc1	-9.5	0.3	/	0.9	6.9	/
Cc1c(NC(=O)N2CCCCCC2)c(=O)n(-c2ccccc2)n1C	8.4*	1.6	0.7	8.4	9.5	-3.9
COc1ccccc1C(=O)Nc1ccccn1	12.4*	0.7	-4.5	9.9	-5.8	-1.2
CCOc1ccc(NC(C(=O)Nc2cccc(C(C)=O)c2)c2ccccc2)cc1 (configuration not stated)	9.5*	1.1	-0.4	-9.4	-6.4	10.1*
COc1ccc(N(C(=O)c2snc(C(N)=O)c2N)C(C(=O)NCc2ccccc2)c2ccc(O)cc2)cc1 (configuration not stated)	-3.7	2.2	/	/	/	/
N#CC(c1nc2ccccc2nc1N1CCCC1)S(=O)(=O)c1cccs1 (configuration not stated)	10.0*	2.8	0.2	-6.4	-5.0	-3.3
CCO[C@H]1OC(C(=O)NC2CC2)=C[C@@H](c2c[nH]c3ccccc23)[C@@H]1CCCO	8.4*	-0.8	0.1	1.5	6.9	-1.1
O=[N+]([O-])c1cc(Br)c(O)c(C=Nc2ccc(N3CCOCC3)cc2)c1	10.3*	0.7	0.3	-1.4	-24.2	7.8*
O=C(COC(=O)C1=COCCO1)Nc1cc(C(F)(F)F)ccc1Cl	-2.5	-0.2	-0.3	3.7	-0.6	/
CS(=O)(=O)c1ccc(C(=O)Nc2ccc(S(=O)(=O)N3CCCCC3)cc2)cc1	14.9*	-0.3	-0.1	-0.2	4.1	0.0
CC(C)OC(=O)/C(=C\C=C\c1ccccc1)NC(=O)c1ccccc1	-4.9	3.8	-0.3	5.2	1.8	/
COC(=O)C1=C(C)N(Cc2ccc(Cl)cc2)C(=S)NC1c1ccc(Br)cc1 (configuration not stated)	/	2.2	/	/	/	/
Cc1cccc(OCCC(=O)OC(C)C(=O)Nc2ccc(Cl)cn2)c1 (configuration not stated)	15.5*	-0.4	1.7	-7.4	5.7	-1.9
CC1CCC(=NO)C(=NO)C1 (configuration not stated)	-2.8	-0.6	/	/	/	/
Cc1ccc(NC(=O)COc2ccc(/C=N/NC(=O)CSCc3ccccc3)cc2)cc1	0.0	-0.4	0.5	-0.4	-3.6	/
COC(=O)c1ccc(NC(=O)[C@H](C)NC(N)=O)cc1	22.6*	0.5	-0.1	5.9	2.6	-1.2
Cc1nn(C)c(Sc2ccccc2N)c1[N+](=O)[O-]	8.0*	0.3	0.1	-33.4	-39.9	0.1
CCCC/C(O)=C1\C(=O)CC(C)(C)CC1=Nc1ccccc1OC	8.7*	-0.6	0.3	-5.0	-2.4	-0.2
C=CCc1cccc2cc(C(=O)O)c(=O)oc12	-2.9	0.8	0.1	4.5	-5.6	/
COCCCNC(=O)C[C@H]1C[C@@]2(C(=O)OC)C(=C[C@H](C(C)C)O[C@@H]2C2CC2)N(Cc2ccccc2)C1=O	/	-0.2	/	/	/	/
CCOc1ccc(NC(=O)CN(C)C(=O)c2ccc(NC3CC3)c([N+](=O)[O-])c2)cc1OCC	-3.1	1.1	0.3	-3.7	-5.1	/
COc1ccc(N2CC(NS(=O)(=O)c3ccc4ccccc4c3)CC2=O)cc1OC (configuration not stated)	-2.4	-0.1	0.6	0.2	-9.3	/
Nc1c(S(=O)(=O)c2cccs2)c2nc3ccccc3nc2n1CCc1ccccc1	/	1.1	-0.4	6.2	5.4	/
COc1ccc(N2CC(NC(=O)c3ccc4ccccc4c3)CC2=O)cc1OC (configuration not stated)	10.9*	-0.7	0.3	-5.8	3.7	-0.9
O=C(CSc1nc2ccccc2c(=O)n1-c1ccc(Cl)cc1)N/N=C/C=C/c1ccccc1[N+](=O)[O-]	8.1*	0.1	0.8	-3.3	4.8	-4.1
N#Cc1c(N2CCCCC2)nc(N)c2c(N)nc3c(c12)CC(c1ccccc1)O3 (configuration not stated)	-2.5	4.1	1.0	-7.9	3.6	/
COC(=O)c1sccc1NC(=O)CN1CCN(c2ccc(F)cc2)CC1	9.1*	0.5	0.0	-0.6	1.2	2.9
